Test [1] has as its system Mus musculus. Briefly: In vivo evaluation for antimalarial activity against Plasmodium berghei in terms of survival days when administered subcutaneously in mice (Mus musculus). Format: functional. A digest of the protocol:
(§1)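 P. berghei ANKA infection in Moro SPF mice, groups of three. Treatment was one 100 mg/kg dose on day 1 post-infection, dissolved or suspended in 3% ethanol plus 7% Tween 80, given orally or subcutaneously. Read-out is mean survival time in days, compared with an untreated control group.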

The test system of test [2] is Mus musculus. As to the kind of experiment: In vivo evaluation for antimalarial activity against Plasmodium berghei in percentage when administered subcutaneously in mice (Mus musculus). Format: functional. Also noted: concentration or dose not given beside the values. A digest of the protocol:
(§2)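 Moro SPF mice infected with P. berghei ANKA, three per group. A single 100 mg/kg dose in 3% ethanol/7% Tween 80 (solution or suspension) was given on day 1 post-infection, po or sc. Activity is percent reduction of parasitemia on day 3 post-infection versus untreated controls.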

The test system of test [3] is Plasmodium falciparum. Briefly: In vitro antimalarial activity against chloroquine-resistant Plasmodium falciparum K1. Format: functional, organism-based. In a few lines:
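Tritiated hypoxanthine uptake assay (modified Desjardins method) on P. falciparum asexual cultures, run on chloroquine-resistant K1 and drug-sensitive NF54 strains.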

The subject of test [4] is Mus musculus. Briefly: In vivo evaluation for antimalarial activity against Plasmodium berghei in percentage when administered orally in mice (Mus musculus). Also noted: concentration or dose not given beside the values. Format: functional. In a few lines: as §2
In test [5] the test system is Plasmodium falciparum. As to the kind of experiment: In vitro antimalarial activity against drug-sensitive Plasmodium falciparum NF54.
The test system of test [6] is Mus musculus. Briefly: In vivo evaluation for antimalarial activity against Plasmodium berghei in terms of survival days when administered orally in mice (Mus musculus). Format: functional. A digest of the protocol: as §1

The structures appear in SMILES notation. pIC50: −log10 of the molar value.

As usually defined, the pIC50 is −log10 of the IC50, conventionally taken in molar units.

In test [1], `COC[C@H]1CCCCC12OOC1(CCCC[C@H]1COC)OO2` (some centres not stated) yielded a Survival of 24.7 days. Further, the values for the Activity in test [2] and in test [4] were 100% and 18%, respectively. Besides, the figures for the pIC50 in test [3] and in test [5] were 7.82 and 7.80, respectively.
Consider `CCOC(=O)C[C@H]1CCCCC12OOC1(CCCC[C@H]1CC(=O)OCC)OO2` (some centres not stated), for which the Activity in test [2] and in test [4] was 0% in each case. The pIC50 in test [3] was 8.21; in test [5], 8.19.
As for `O=C(O)CC[C@H]1CCCCC12OOC1(CCCC[C@H]1CCC(=O)O)OO2` (some centres not stated), the pIC50 in test [3] and in test [5] was under 6.70 throughout.
For `OC[C@@H]1CCCCC12OOC1(CCCC[C@@H]1CO)OO2` (some centres not stated), the pIC50 in test [3] and in test [5] was under 6.70 each time.
Regarding `CCOC(=O)CC[C@H]1CCCCC12OOC1(CCCC[C@H]1CCC(=O)OCC)OO2` (some centres not stated), the Activity in test [2] and in test [4] was 0% in each case. Further, the pIC50 in test [3] is 7.85; in test [5], 7.80.
For `O=C(O)C[C@H]1CCCCC12OOC1(CCCC[C@H]1CC(=O)O)OO2` (some centres not stated), the pIC50 in test [3] and in test [5] was under 6.70 throughout.
Consider `c1ccc(COC[C@H]2CCCCC23OOC2(CCCC[C@H]2COCc2ccccc2)OO3)cc1` (some centres not stated), for which the Activity in test [2] and in test [4] was 0% each time. The values for the pIC50 in test [3] and in test [5] were 7.74 and 7.59, respectively.
Turning to `O=C(OC[C@H]1CCCCC12OOC1(CCCC[C@H]1COC(=O)c1ccccc1)OO2)c1ccccc1` (some centres not stated), the pIC50 in test [3] and in test [5] was under 6.70 each time.
As for `c1ccc(C[C@H]2CCCCC23OOC2(CCCC[C@H]2Cc2ccccc2)OO3)cc1` (some centres not stated), the pIC50 in test [3] and in test [5] was under 6.70 in each case.
Consider `C#CC[C@@H]1CCCCC12OOC1(CCCC[C@@H]1CC#C)OO2` (some centres not stated), for which the Activity is given as 9% in test [2] and 0% in test [4]. For the same molecule, the pIC50 in test [3] and in test [5] was 7.89 throughout.
`C=CC[C@@H]1CCCCC12OOC1(CCCC[C@@H]1CC=C)OO2` (some centres not stated): the figures for the Activity in test [2] and in test [4] were 15% and 93%, respectively. Also, the negative logarithm of the IC50 (pIC50) is 7.72 in test [3] and 7.64 in test [5]. The Survival in test [6] worked out at 7 days.
Regarding `C[C@@H]1CC[C@H]2[C@@H](C)C(=O)O[C@@H]3O[C@@]4(C)CC[C@@H]1[C@]32OO4` [ARTEMISININ], the Survival turned out to be 14 days in test [1] and 7.3 days in test [6]. Further, the Activity in test [2] was 100%; in test [4], 98%. The molecule further showed a pIC50 in test [5] of 7.92.
As to `C[C@@H]1CCCCC12OOC1(CCCC[C@@H]1C)OO2` (some centres not stated) [WR-148999], the figures for the Survival in test [1] and in test [6] were 27.7 days and 7.7 days, respectively. The figures for the Activity in test [2] and in test [4] were 100% and 99.7%, respectively. Further, the pIC50 in test [3] is 7.55; in test [5], 7.41.

For the origin of these results see ChEMBL document CHEMBL1132122, “Synthesis and antimalarial activity of 11 dispiro-1,2,4,5-tetraoxane analogues of WR 148999. 7,8,15,16-Tetraoxadispiro[5.2.5.2]hexadecanes substituted at the 1 and 10 positions with unsaturated and polar functional groups” (J Med Chem, 1999).
